Shown are actives, neighbours in structure and some others; about 3.5% of the full set was active somewhere.
RGS4 pot: potentiators or activators of RGS4; B-score at 10 µM; hit rate 0.92% among 310,000; HEK293 M3R/inducible RGS4, carbachol calcium flux Fluo4; stronger effect = lower value; AID 463111;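 active = B-score of the integrated calcium signal more than 4 SD below the library mean, with starting fluorescence not abnormally high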;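 note: negative B-score means reduced calcium response which marks RGS4 activation or potentiation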
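Test system: HEK293 cells with stable M3R and inducible RGS4; also added: carbachol at ECmax as muscarinic agonist stimulus; schedule: dye loading 30 min 37 °C, buffer rest 30 min RT; technique: kinetic calcium fluorescence imaging with Fluo4-AM dye, 2 µM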
MrgX1 antagonist: antagonists of human MrgX1 receptor | Q96LB2 | MRGX1-HEK293 calcium flux, Fluo-4, BAM8-22 antagonism; stronger effect = lower value | B-score at 10 µM | hit rate 1.3% among 310,000 | AID 588676;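 active = calcium-response B-score plate-corrected more than 3 library SD below zero, starting fluorescence within 5 deviations, no agonist response on first addition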;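 note: peak minus trough fluorescence over baseline after final BAM8-22 challenge near maximal dose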
Target sequence (Q96LB2 whole entry, looked up): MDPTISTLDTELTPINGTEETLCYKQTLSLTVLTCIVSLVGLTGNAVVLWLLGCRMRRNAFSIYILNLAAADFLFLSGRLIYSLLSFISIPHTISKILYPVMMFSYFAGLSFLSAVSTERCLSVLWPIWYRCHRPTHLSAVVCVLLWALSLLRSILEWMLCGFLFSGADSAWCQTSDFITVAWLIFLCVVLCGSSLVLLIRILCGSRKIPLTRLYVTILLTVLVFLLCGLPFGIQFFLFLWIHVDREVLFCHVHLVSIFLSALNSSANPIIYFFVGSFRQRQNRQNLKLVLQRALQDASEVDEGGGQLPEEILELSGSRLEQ
RGS4 inh: human RGS4 inhibition | HEK293 M3R/RGS4 inducible, Fluo-4 calcium flux; stronger effect = higher value; triggered by carbachol at its EC20 | AID 463165 | B-score at 10 µM | P49798 | hit rate 0.45% among 310,000;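 active = B-score, a plate-corrected calcium signal, over three deviations above library mean, with baseline fluorescence within five deviations of library mean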;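 note: RGS4 expression induced by doxycycline in cells with stable M3 receptor; B-score is computed from the integrated fluorescence ratio over baseline after carbachol; higher B-score means a larger calcium signal and so more RGS4 inhibition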
Target sequence (P49798 whole entry, looked up): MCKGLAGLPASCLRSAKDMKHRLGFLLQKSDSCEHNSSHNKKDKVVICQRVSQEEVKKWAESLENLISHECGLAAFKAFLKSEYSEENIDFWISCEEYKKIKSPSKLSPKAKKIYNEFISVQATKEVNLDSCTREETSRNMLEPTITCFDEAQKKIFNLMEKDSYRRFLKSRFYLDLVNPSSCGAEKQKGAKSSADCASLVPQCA
MrgX1 allo act: human MrgX1 positive allosteric modulation, primary screen | MrgX1-HEK293, Fluo-4 calcium flux, FDSS; stronger effect = higher value | B-score at 10 µM | hit rate 0.63% among 310,000 | AID 588675;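 active = plate-corrected calcium response at least 3 library SD above typical, normal starting fluorescence, not activating the receptor alone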;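 note: compound read alongside a low EC10 to EC30 dose of BAM8-22 agonist; peak minus trough fluorescence over baseline measured at the second addition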
MrgX1 agonist: human MrgX1 receptor agonism, primary screen; AID 588627; MrgX1-HEK293 cells, Fluo-4 calcium fluorescence, agonist mode; stronger effect = higher value; Q96LB2; hit rate 0.44% among 310,000; B-score at 10 µM;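 active = calcium response B-score plate-corrected fluorescence ratio at least 3 library SD, with starting fluorescence B-score inside 5 SD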
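System: HEK293 cells stably expressing human MrgX1 receptor; Dosing: test compound in the initial addition of three; Schedule: overnight plating, then 30 min 37 °C plus 30 min room-temperature dye loading; Detection: kinetic calcium dye fluorescence, Fluo-4 NW; Controls: per-plate positive and negative controls for Z′ factor.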
Of the large screens only hits and unclear results are named; the others gave an inactive call.

COCCOC(=O)c1c(NC(=O)COC(=O)Cc2cccc(OC)c2)sc(C(N)=O)c1C	none
COc1ccc(/C=N/N2CCOCC2)cc1COc1ccc(Cl)cc1	none
CCN(CC)CCCN(C(=O)c1ccc(Br)cc1)c1nc(-c2ccc(OC)cc2)cs1	none
O=C1S/C(=C\c2ccc(N3CCOCC3)o2)C(=O)N1c1ccccc1	RGS4 pot -7.6
COc1cc(/C=N/Nc2ccc(C(F)(F)F)cn2)ccc1O	MrgX1 allo act 7.5
CN(C)/N=C/C=C1\CCC/C(=C/c2cccs2)C1=O	MrgX1 allo act 9.42
O=C1CCCC/C1=C/NCc1ccc(F)cc1	none
Cc1cccc(OC(C)C(=O)N2CCN(Cc3ccc4c(c3)OCO4)CC2)c1 (stereo not drawn)	none
Cc1c(N=C(N)/N=C(\N)Nc2ccccc2)c(=O)n(-c2ccccc2)n1C	MrgX1 antagonist -4.6
O/N=C/c1cn(-c2ccccc2)nc1-c1ccccc1	none
Cc1ccc(C(=O)CN(CCC(=O)O)C(=O)c2ccncc2)cc1	none (no result: RGS4 pot, RGS4 inh)
COc1ccc(S(=O)(=O)N2CCCCCC2)cc1C(=O)N(C)Cc1ccc(Cl)cc1Cl	MrgX1 allo act 14
Oc1ccc(COCc2ccccc2)c2cccnc12	MrgX1 antagonist -5.57
CCCC(O)(CCN1CCCCC1)c1ccc(OCC)cc1 (stereo not drawn)	none
O=C(CCCC1=NS(=O)(=O)c2ccccc2N1)N1CCN(c2ccc([N+](=O)[O-])cc2)CC1	none
Cc1ccc(C2C(C#N)=C(N)Oc3c2sc2ccccc32)o1 (stereo not drawn)	MrgX1 allo act 9.16
CN(C)c1ccc(/C=C(\C#N)C(=O)c2ccccc2)cc1	MrgX1 antagonist -6.3
Cc1cc(NC(=O)C(C)SCC(=O)N(Cc2ccccc2)c2ccccc2)no1 (stereo not drawn)	none
CCOc1ccccc1NC1=C(Cl)C(=O)N(c2ccc(OC)cc2)C1=O	MrgX1 allo act 7.86
CN1CCC(=C(c2ccccc2)c2ccc(Br)cc2)CC1	RGS4 pot -7.68
CC1OC(OC2C(OC3C(O[C@H]4CC[C@]5(C)C6C=C[C@]78OC[C@@]9(CC[C@@H](C)[C@H](C)C97)[C@H](O)C[C@@]8(C)[C@]6(C)CC[C@H]5C4(C)C)OC(C)C(O)C3O)OC(CO)C(O)C2O)C(O)C(O)C1O (stereo partly drawn)	RGS4 pot -7.4 (no result: MrgX1 antagonist, MrgX1 allo act, MrgX1 agonist)
CCOC(=O)c1c(C)[nH]c(C)c1C(=O)CSc1nc2ccccc2c(=O)n1-c1ccc(C)cc1	RGS4 pot -7.24
C(=N\Nc1nc(-c2ccccc2)cs1)/c1ccco1	MrgX1 antagonist -6.66
CCOC(=O)C1CCCN(C(=O)c2cnn3c(C(F)(F)F)cc(-c4ccccc4)nc23)C1 (stereo not drawn)	none
COC(=O)c1cccc(NC(=O)CSc2nnc(C3CC3)n2C)c1	none
CCSc1nsc(NC(=O)Nc2ccc(F)cc2F)n1	none
CCOC(=O)C(CC)(CCC(=O)O)c1csc(Nc2ccc(C)cc2)n1 (stereo not drawn)	MrgX1 antagonist -7.4
CN(C)S(=O)(=O)n1cc(/C=C(\NC(=O)c2ccccc2F)C(=O)NCCCn2ccnc2)c2ccccc21	RGS4 pot -9.64 (no result: MrgX1 antagonist, MrgX1 allo act, MrgX1 agonist)
Cc1c(CCOC(=O)c2ccc([N+](=O)[O-])cc2)sc[n+]1CC(=O)c1ccccc1	none
CN(C(=O)CSc1nc(N)cc(N)n1)C1CCS(=O)(=O)C1 (stereo not drawn)	none
COc1ccc(NC(=S)NC(=O)C2CCCCC2)cc1	none
CCOC(=O)COc1ccccc1/C=N\NC(=O)c1cc2c(ccc3ccccc32)o1	RGS4 pot -8.77
OCCNc1c2ccccc2nc2c(F)c(F)c(F)c(F)c12	MrgX1 antagonist -8
CCCN1CCc2c(sc(NC(=S)NC(=O)c3ccccc3)c2C#N)C1	MrgX1 agonist 80
CC(C)CC(NC(=O)C(COCc1ccccc1)NC(=O)OC(C)(C)C)C(=O)NN (stereo not drawn)	none
O=C(Nc1nc2c(F)cc(F)cc2s1)C1CC1	none
Cc1c(CCC(=O)N[C@@H](CC(C)C)C(=O)O)c(=O)oc2cc3oc4c(c3cc12)CCCC4	MrgX1 allo act 14
CN(C)CCCN(C(=O)CCSc1ccccc1)c1nc2cc3c(cc2s1)OCO3	none
CCCN(CCC)S(=O)(=O)c1ccc(C(=O)OCCN2C(=O)c3cccc4c(N5CCOCC5)ccc(c34)C2=O)cc1	RGS4 pot -8.7
Cc1c(CCOC(=O)c2cc([N+](=O)[O-])cc([N+](=O)[O-])c2)sc[n+]1CC(=O)c1ccccc1	none
COc1ccc(S(=O)(=O)N2CCOCC2)cc1NC(=O)CCc1nc2ccccc2c(=O)[nH]1	none
Cc1ccc(SCc2cc(-c3ccc(Cl)cc3)on2)cc1	RGS4 pot -7.58

Source: PubChem
